Assay outcomes deposited in PubChem BioAssay by several laboratories.
Rows were chosen to be rich in hits. Some 1.2% of all compounds tested hit in one or more screens of this group.
proCasp7 act = procaspase-7 activators, primary screen, counter-screen for procaspase-3 activator project, biochemical, absorbance, HTS, human. Caspase-7 (Homo sapiens), P55210. recombinant procaspase-7, Ac-DEVD-pNA absorbance 405 nm; D23A/D198A/D206A triple mutant, cannot self-cleave; scale: DMSO 0, 5 µM enzyme 100. activation, % at 8.5 µM. 330,000 tested, 0.093% active. AID 463210, 2010;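 active = percent activation above the screen-wide mean plus 3 SD, cut at about 25% in these data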
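Test system: Procaspase-7 triple mutant (PC-7 D3A). Also added: Ac-DEVD-pNA substrate, 400 µM as added. Schedule: 1 h enzyme–compound preincubation and 2 h substrate reaction, both 25 °C. Signal: p-Nitroaniline absorbance at 405 nm, read at 0 and 120 min. Control set: low DMSO alone, high DMSO plus 5 µM PC-7.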
ASAP1 GAP inh = inhibitors of human ASAP1 ArfGAP activity, primary screen, biochemical, fluorescence polarization; Arf-GAP with SH3 domain, ANK repeat and PH domain-containing protein 1 (Homo sapiens), …; ASAP1-stimulated ARF1 GTP hydrolysis, GDP FP detection; inhibition, % at 16.5 µM; 360,000 tested, 0.19% active; AID 624377, 2012; in the data active = inhibition above about 25%;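 note: 0% = vehicle with enzyme and substrate and 100% = no enzyme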
ARFGAP1 inh = inhibitors of rat ARFGAP1 GAP activity, primary screen, biochemical, fluorescence polarization, GDP tracer; ADP-ribosylation factor GTPase-activating protein 1 (Rattus norvegicus), Q62848; Arfgap1-stimulated ARF1 GTP hydrolysis, GDP FP detection; inhibition, % at 16.5 µM; 360,000 tested, 0.26% active; AID 651572, 2012;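 active = inhibition above a per-plate limit, mean inhibition of low control wells plus 3 SD, cut at about 25% in these data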;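 note: 0% = DMSO wells with enzyme and 100% = wells lacking Arfgap1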
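Assay system: purified rat His6-Arfgap1 residues 1-136 (GAP domain); Reagent: human Δ17 ARF1 bound to GTP; Dosing: 16.5 µM single point, 1.26% DMSO; Times: GTP hydrolysis reaction 2 h at 25 °C; Signal: FP, GDP Alexa 633 tracer displaced from anti-GDP antibody, 620/688 nm; Measure: % inhibition from polarization.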
procasp3 activ = activators of human procaspase-3 D3A mutant, primary screen, biochemical, absorbance, PC-3 D3A mutant, single concentration | AID 463141, 2010 | Caspase-3 (Homo sapiens), P42574 | activation, % at 8.5 µM | 330,000 tested, 0.11% active | recombinant procaspase-3 D3A, Ac-DEVD-pNA absorbance 405 nm;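 active = activation above the mean of all tested compounds plus 3 SD, cut at about 21% in these data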;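 note: 0% = DMSO alone and 100% = DMSO wells spiked with extra 5 µM PC-3 D3A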
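Test system: Procaspase-3 D3A mutant; medium: Zinc-free HEPES/NaCl buffer with 0.01% Triton X-100 at pH 7.4; reagent: DEVD-pNA substrate; doses: one concentration, 8.5 µM nominal, 0.8% DMSO; times: 1 h preincubation plus 2 h reaction at 25 °C; signal: Epi-absorbance at 405 nm of released p-nitroaniline, 0 and 120 min; replicates: singlicate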
CR mimetic SO = reduction of superoxide in aged yeast, primary screen, HTS; superoxide response (% of plate mean), % at 10 µM; 330,000 tested, 0.18% active; AID 2690, 2010; S. cerevisiae aged cells, superoxide DHE fluorescence; hits give low values;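 active = superoxide response under a set limit, about three screen SD below normal, cut at about 65% in these data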;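 note: yeast aged for seven days with compound at 30 °C before DHE staining; 100% = average MFI of all compound-treated wells on the plate with controls excluded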
LANA-H2A inh = blockers of LANA interaction with H2A/H2B – biochemical, FP readout, HTS, primary screen; Protein LANA1 (Human herpesvirus 8 type P (isolate GK18)), Q9QR71; cell-free LANA-H2A/H2B peptide, fluorescence polarization; inhibition, % (no concentration beside the values); 320,000 tested, 0.6% active; AID 2629, 2010; in the data active = inhibition mostly above about 10%, no sharp cut-off; inactive = mostly below about 6.7%
Target sequence (Q9QR71 whole entry, looked up): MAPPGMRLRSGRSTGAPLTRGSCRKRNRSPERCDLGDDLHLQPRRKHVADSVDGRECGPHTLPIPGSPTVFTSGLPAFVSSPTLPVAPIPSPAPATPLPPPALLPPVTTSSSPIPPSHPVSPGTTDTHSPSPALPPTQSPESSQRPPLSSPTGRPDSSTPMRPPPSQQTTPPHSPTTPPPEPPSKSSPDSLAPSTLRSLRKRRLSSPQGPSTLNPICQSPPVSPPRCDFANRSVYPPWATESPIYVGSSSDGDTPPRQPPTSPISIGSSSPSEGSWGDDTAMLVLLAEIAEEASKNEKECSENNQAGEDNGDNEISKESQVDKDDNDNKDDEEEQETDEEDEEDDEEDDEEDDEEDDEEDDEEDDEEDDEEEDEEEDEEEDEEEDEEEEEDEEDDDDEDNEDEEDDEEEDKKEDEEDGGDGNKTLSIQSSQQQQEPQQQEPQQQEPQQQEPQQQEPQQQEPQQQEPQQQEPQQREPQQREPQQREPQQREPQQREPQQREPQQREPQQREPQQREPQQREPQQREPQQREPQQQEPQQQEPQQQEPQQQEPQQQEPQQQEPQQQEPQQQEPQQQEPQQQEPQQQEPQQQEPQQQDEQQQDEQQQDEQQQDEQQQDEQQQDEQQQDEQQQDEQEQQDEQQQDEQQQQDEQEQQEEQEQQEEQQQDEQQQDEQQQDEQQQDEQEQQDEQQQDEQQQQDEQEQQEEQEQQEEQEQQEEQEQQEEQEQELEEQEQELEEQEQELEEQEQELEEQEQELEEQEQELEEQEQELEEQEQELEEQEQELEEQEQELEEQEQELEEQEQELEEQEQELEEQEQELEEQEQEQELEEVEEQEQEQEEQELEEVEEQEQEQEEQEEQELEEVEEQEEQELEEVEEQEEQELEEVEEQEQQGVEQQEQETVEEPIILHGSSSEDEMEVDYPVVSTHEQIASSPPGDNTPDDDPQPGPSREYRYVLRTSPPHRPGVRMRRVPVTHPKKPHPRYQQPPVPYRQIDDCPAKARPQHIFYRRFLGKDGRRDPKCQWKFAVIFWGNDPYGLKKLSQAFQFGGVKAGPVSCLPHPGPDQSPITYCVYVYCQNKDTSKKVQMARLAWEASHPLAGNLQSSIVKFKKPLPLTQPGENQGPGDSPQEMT
* marks the source's active call; other numbers are inactive results; · = no result given; + = active, no number; ! = not confirmed by another sample.

SMILES	proCasp7 act	ASAP1 GAP inh	ARFGAP1 inh	procasp3 activ	CR mimetic SO	LANA-H2A inh
Cc1cc(C)c2nc(C(F)(F)F)nc(NCCCN3CCCC3=O)c2c1	14.3	9.0	-7.4	0.9	97.2	19.3*
CCNC(=O)c1sc2cc(C)ccc2c1Cl	-4.3	-1.5	-2.3	-13.1	97.8	36.0*
CCOC(=O)c1oc2cc(O)cc(C)c2c(=O)c1-c1cscn1	5.5	6.1	4.9	-6.3	105.7	26.0*
CC1CCC(C(C)C)C(OC(=O)Cn2c(-c3ccc(F)cc3)[n+](C)c3ccccc32)C1 (stereo not drawn)	-10.5	7.2	4.9	5.0	102.2	·
COc1cc(/C=C/C(=O)OC(C)C(=O)Nc2c(C)n(C)n(-c3ccccc3)c2=O)ccc1O (stereo not drawn)	-1.3	1.8	11.3	4.9	95.8	118.9*
COCCn1c(N)c(C(=O)NCC2CCCO2)c2nc3ccccc3nc21 (stereo not drawn)	-22.2	-1.8	-6.2	-11.2	102.4	3.0
Cc1noc(C)c1NC(=O)Nc1ccc2c(c1)C(=O)N([C@H](C)CO)C[C@H](C)[C@@H](CN(C)S(C)(=O)=O)O2	3.3	-5.7	-6.0	-0.2	147.2	7.2
Cc1nccn1-c1cc(C(C)(C)C)nc2c(-c3ccccc3)cnn12	-2.5	5.3	4.5	3.9	93.0	-9.8
O=c1c2ccccc2sc2ccccc12	·	-3.1	-1.2	·	·	·
O=C1NC[C@H](CCCCN2C[C@H](Cc3ccc(O)cc3)N(CC3CCCCC3)C(=O)C2=O)N(CCc2ccc(O)cc2)C1=O	·	-9.3	-4.6	·	·	·
COCCN(CCOC)C(=O)c1c[nH]c2ccc(S(=O)(=O)N(C)c3ccc(F)cc3)cc2c1=O	1.9	10.5	3.6	5.9	89.8	80.5*
COc1cccc2sc(Nc3nc(-c4cc5ccccc5oc4=O)cs3)nc12	-1.2	22.9	30.4*	-12.4	111.6	3.2
CC1(C(=O)NCCCN2CCOCC2)Oc2cccnc2NC1=O (stereo not drawn)	1.1	-3.4	6.7	5.1	105.3	-2.3
COc1ccc(OC)c(-n2c(Cn3c(-c4ccccn4)nc4ccccc43)n[nH]c2=S)c1	8.4	-3.4	12.9	1.6	94.7	14.3*
COc1cc(C(=O)NNC(=O)NC2CCCCC2)cc(OC)c1OC	-3.0	-13.0	0.6	7.1	95.7	13.6*
Cc1ccc(C(=O)O)cc1NC(=O)CCc1c(C)noc1C	·	-4.8	6.9	·	·	·
COc1ccc(N=Nc2nc3cc(Br)c(Br)cc3n2C)c(OC)c1	-5.5	-13.4	-5.2	-3.1	79.2	101.8*
CC(=O)CN1C(=O)NC2(CCCc3ccccc32)C1=O (stereo not drawn)	10.6	-4.5	8.2	9.8	96.1	3.9
CCCOc1ccc(F)cc1-c1cc(C(=O)Nc2ccc(OC)cc2C)[nH]n1	·	-3.7	-2.0	·	·	·
CCOc1ccc(C(=O)Nc2ccc(S(=O)(=O)N3CCN(C)CC3)cc2)cc1	4.8	8.5	7.5	5.0	101.8	14.6*
CCN(CC)C(CNC(=O)CSc1nnnn1-c1ccc(C)c(C)c1)c1ccco1 (stereo not drawn)	-5.0	7.2	-3.0	1.9	64.3*	-6.2
Cc1ccc2[nH]c(-c3ccccc3)cc(=O)c2c1	-7.8	0.7	-2.1	-1.8	109.1	1.0
O=C(Nc1ccc(CN2CCOCC2)cc1)c1ccc(Br)o1	2.5	7.0	4.2	6.2	139.3	-1.5
Cc1cc([N+](=O)[O-])nn1Cc1ccc(C(=O)N/N=C/c2ccc(F)cc2)cc1	0.1	-6.5	8.2	0.2	94.5	1.3
COc1ccc(N(C(=O)c2snc(C(N)=O)c2N)C(C(=O)NC2CCCCC2)c2ccc(F)cc2)c(OC)c1 (stereo not drawn)	-2.9	0.8	5.1	1.7	108.6	18.1*
SMILES	proCasp7 act	ASAP1 GAP inh	ARFGAP1 inh	procasp3 activ	CR mimetic SO	LANA-H2A inh
CO[C@H]1C=CO[C@@]2(C)Oc3c(C)c(O)c4c(O)c(c(C=NN5CCN(C)CC5)c(O)c4c3C2=O)NC(=O)C(C)=CC=C[C@H](C)[C@H](O)[C@@H](C)[C@@H](O)[C@@H](C)[C@H](OC(C)=O)[C@@H]1C	-12.0	-0.9	14.2	-8.0	95.7	48.8*!
CCOC(=O)C1=C(C(=O)OCC)C2N(Cc3ccc(C#N)cc3)c3ccccc3[C@@]23C[C@@H](C(=O)OC)N(S(=O)(=O)c2cccs2)C3=N1 (stereo partly drawn)	·	-8.9	-2.4	·	·	·
COc1cc(CN2CCCCCC2)cc(OC)c1OC	7.5	8.0	-15.4	-0.4	85.5	1.0
COc1cccc(N=C2SC(CC(=O)Nc3ccccc3)C(=O)N2Cc2ccccn2)c1 (stereo not drawn)	-1.6	12.0	-1.8	-7.5	99.4	-2.6
CC(=O)Nc1cccc(C)c1	6.2	0.5	-8.0	-4.2	91.7	-2.2
COc1ccc(NC(=O)CSc2nn3c(=O)c(C)nnc3s2)cc1	-3.5	12.8	-6.2	4.7	92.4	28.4*
CC(=O)c1cccc(OCC(=O)N(C)CC(=O)Nc2ccc(F)cc2)c1	3.1	2.7	-0.6	3.4	113.2	17.3*
N/C(=N/OS(=O)(=O)c1ccc([N+](=O)[O-])cc1)c1ccncc1	-6.6	-8.1	-1.2	3.4	101.0	37.3*
O=C(O)c1cc(-c2c[nH]c3ccccc23)nc2cc3ccccc3cc12	-1.5	0.7	-1.5	-1.3	97.5	-5.9
COC(=O)[C@]1(C)N[C@H](CN(C)C(=O)Nc2ccc(Cl)cc2)[C@@H]2C(=O)N(Cc3ccccc3)C(=O)[C@@H]21	8.4	10.8	-16.9	-6.0	91.7	+
O=C(N/N=C/c1ccc(OCC(=O)N2CCCC2)cc1)C(=O)NC1CC1	0.3	-0.8	18.7	6.6	82.5	26.0*
